Measured values reported in ChEMBL document CHEMBL1781995, “Acenaphtho[1,2-b]pyrrole-based selective fibroblast growth factor receptors 1 (FGFR1) inhibitors: design, synthesis, and biological activity” (J Med Chem, 2011).
The source made the active and inactive calls. The calls are words filed in the database; no cut-off is given here.

Tests used:
BXPC-3 = assay: Antiproliferative activity against human BxPC3 cells expressing FGFR after 72 hrs by SRB assay; assay type: functional, cell-based; settings: BXPC-3, 72 h
Summary of the method: (§1)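 Cells seeded and grown 24 h, then exposed to increasing compound concentrations for 72 h without medium change. Fixed with cold 10% TCA 1 h at 4 °C, stained 15 min with 4 mg/mL SRB in 1% acetic acid, rinsed, dye dissolved in 10 mM Tris base, A515 read. Inhibition = (1 − A515treated/A515control)×100; IC50 by Logit method from at least three independent tests.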

WI-38 = assay: Antiproliferative activity against human WI38 cells expressing FGFR after 72 hrs by SRB assay; assay type: cell-based; settings: WI-38, 72 h; summary of the method: as §1
[1] = biological target: T1, Fibroblast growth factor receptor 1 (Homo sapiens, UniProt P11362); assay: Inhibition of FGFR1 using poly(Glu-Tyr)4:1 as substrate after 60 mins by ELISA
Target sequence in this assay (P11362 whole entry): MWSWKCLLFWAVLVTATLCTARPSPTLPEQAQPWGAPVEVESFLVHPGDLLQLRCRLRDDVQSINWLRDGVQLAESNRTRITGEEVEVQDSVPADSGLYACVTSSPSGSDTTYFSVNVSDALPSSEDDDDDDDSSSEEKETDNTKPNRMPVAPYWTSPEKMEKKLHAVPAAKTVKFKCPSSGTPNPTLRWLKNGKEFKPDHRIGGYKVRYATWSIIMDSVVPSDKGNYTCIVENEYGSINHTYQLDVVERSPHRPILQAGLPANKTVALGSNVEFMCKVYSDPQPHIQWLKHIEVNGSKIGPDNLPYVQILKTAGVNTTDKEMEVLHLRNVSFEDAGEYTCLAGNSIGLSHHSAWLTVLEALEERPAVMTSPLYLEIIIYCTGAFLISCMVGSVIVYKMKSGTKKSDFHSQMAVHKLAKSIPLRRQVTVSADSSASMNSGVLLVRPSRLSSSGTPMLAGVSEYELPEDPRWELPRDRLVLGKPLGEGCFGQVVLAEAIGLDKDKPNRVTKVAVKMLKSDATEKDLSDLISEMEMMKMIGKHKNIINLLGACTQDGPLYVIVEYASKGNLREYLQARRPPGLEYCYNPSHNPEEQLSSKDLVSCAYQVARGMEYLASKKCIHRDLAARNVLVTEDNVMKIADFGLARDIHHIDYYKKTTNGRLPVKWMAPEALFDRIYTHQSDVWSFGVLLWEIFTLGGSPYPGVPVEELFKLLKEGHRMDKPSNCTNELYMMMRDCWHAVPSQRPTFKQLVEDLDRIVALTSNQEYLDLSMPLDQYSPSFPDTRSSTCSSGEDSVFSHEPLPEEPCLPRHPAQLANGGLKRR

T-24 = assay: Antiproliferative activity against human T24 cells expressing FGFR after 72 hrs by SRB assay; assay type: functional, cell-based; settings: T-24, 72 h; summary of the method: as §1
Calf thymus DNA = assay: Binding affinity to calf thymus DNA at 20 uM by circular dichroism assay; assay type: nucleic-acid assay; settings: Bos taurus
[2] = biological target: Macrophage-stimulating protein receptor (Homo sapiens, UniProt Q04912); assay: Inhibition of RON expressed in Bac-to-Bac Baculovirus expression system using poly(Glu-Tyr)4:1 as substrate after 60 mins by ELISA
Macrophage-stimulating protein receptor, sequence (Q04912 25-304 limits assumed): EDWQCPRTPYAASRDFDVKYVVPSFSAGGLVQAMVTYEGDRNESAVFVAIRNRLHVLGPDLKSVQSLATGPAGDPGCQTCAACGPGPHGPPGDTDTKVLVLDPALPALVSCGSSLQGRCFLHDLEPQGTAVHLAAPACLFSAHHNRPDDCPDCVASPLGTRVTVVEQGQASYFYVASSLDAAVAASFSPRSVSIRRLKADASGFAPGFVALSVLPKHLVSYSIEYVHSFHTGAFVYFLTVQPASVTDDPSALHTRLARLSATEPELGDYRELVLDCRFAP
Macrophage-stimulating protein receptor, sequence (Q04912 310-1400 limits assumed): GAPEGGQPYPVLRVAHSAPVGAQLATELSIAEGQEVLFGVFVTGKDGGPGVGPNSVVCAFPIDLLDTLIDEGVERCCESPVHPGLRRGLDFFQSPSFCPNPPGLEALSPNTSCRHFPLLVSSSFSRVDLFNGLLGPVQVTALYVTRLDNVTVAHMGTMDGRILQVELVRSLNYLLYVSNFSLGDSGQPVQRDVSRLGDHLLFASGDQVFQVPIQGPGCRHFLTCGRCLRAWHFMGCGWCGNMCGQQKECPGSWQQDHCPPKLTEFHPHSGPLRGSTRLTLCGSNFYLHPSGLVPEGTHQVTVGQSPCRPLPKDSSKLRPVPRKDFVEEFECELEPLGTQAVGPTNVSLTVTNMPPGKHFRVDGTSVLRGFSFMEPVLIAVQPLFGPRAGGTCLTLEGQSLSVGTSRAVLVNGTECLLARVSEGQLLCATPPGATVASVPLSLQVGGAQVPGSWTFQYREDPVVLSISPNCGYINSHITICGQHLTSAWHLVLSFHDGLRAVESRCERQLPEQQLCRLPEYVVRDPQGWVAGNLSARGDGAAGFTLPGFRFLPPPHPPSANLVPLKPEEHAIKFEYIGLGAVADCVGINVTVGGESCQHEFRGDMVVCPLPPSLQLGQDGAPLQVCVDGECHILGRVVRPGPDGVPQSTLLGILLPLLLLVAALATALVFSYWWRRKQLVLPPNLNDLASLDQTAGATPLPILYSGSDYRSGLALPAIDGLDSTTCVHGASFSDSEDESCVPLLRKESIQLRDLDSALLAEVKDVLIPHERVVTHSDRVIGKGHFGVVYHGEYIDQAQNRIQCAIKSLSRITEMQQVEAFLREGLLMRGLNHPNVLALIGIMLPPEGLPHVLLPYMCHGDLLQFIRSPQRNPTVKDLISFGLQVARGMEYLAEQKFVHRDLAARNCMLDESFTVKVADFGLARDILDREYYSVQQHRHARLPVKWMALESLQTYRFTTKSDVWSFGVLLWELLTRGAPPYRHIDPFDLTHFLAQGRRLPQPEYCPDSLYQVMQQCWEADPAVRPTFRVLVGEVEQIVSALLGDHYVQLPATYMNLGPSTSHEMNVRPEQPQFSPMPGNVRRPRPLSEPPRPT
Summary of the method: (§2)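 Wells precoated with 20 μg/mL poly(Glu,Tyr)4:1. Detected with PY99 anti-phosphotyrosine, then HRP anti-mouse IgG and o-phenylenediamine/H2O2; stopped with H2SO4, A490. Duplicates per concentration; IC50 from inhibition curves, at least three independent tests.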

[3] = biological target: Platelet-derived growth factor receptor alpha (Homo sapiens, UniProt P16234); assay: Inhibition of PDGFRalpha using poly(Glu-Tyr)4:1 as substrate after 60 mins by ELISA; summary of the method: as §2
[4] = biological target: Fibroblast growth factor receptor 4 (Homo sapiens, UniProt P22455); assay: Inhibition of FGFR4 using poly(Glu-Tyr)4:1 as substrate after 60 mins by ELISA; summary of the method: as §2
[5] = biological target: T1, Fibroblast growth factor receptor 1; assay: Inhibition of FGFR1 in human BxPC3 cells assessed as reduction of Erk1/2 phosphorylation after 12 hrs by Western blot analysis; assay type: cell-based; settings: BXPC-3
Summary of the method: (§3)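 BxPC3 cells plated at 3 × 10^5 per well, serum-starved 24 h, then treated 12 h with compound (1.25, 2.5, 5, 10 μM). Whole-cell lysates run on 10% SDS-PAGE and immunoblotted for phospho-FGFR1 (Tyr653/654), phospho-Erk1/2 (T202/Y204), phospho-Akt and totals, with GAPDH loading control.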
Target sequence in this assay (P11362 22-822 limits assumed): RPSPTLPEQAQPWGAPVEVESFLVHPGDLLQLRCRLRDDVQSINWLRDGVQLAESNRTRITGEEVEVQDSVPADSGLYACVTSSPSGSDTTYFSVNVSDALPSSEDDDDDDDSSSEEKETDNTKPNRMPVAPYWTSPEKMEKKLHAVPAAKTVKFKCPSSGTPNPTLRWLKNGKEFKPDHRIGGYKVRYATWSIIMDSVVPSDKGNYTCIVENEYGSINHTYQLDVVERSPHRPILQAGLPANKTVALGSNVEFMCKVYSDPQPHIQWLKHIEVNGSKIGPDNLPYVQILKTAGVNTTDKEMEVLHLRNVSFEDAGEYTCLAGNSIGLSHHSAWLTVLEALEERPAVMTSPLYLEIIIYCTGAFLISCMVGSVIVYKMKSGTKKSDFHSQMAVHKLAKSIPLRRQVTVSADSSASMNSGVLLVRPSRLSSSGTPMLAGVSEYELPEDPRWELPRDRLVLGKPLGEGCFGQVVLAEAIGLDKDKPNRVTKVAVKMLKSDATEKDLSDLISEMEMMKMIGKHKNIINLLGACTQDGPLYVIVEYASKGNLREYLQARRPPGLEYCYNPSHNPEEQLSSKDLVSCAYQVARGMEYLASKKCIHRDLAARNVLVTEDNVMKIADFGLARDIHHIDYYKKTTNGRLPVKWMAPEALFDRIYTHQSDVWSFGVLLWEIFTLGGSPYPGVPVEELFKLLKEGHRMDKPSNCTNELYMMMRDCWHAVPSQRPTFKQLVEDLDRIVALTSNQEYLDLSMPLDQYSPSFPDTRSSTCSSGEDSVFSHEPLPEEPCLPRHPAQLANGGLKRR

[6] = biological target: Fibroblast growth factor receptor 2 (Homo sapiens, UniProt P21802); assay: Inhibition of FGFR2 using poly(Glu-Tyr)4:1 as substrate after 60 mins by ELISA; summary of the method: as §2
[7] = biological target: Vascular endothelial growth factor receptor 2 (Homo sapiens, UniProt P35968); assay: Inhibition of VEGFR2 expressed in Bac-to-Bac Baculovirus expression system using poly(Glu-Tyr)4:1 as substrate after 60 mins by ELISA; summary of the method: as §2
[8] = biological target: T1, Fibroblast growth factor receptor 1; assay: Inhibition of FGFR1 in human BxPC3 cells assessed as reduction of Akt phosphorylation at 10 uM after 12 hrs by Western blot analysis; assay type: cell-based; settings: BXPC-3; summary of the method: as §3
Target sequence in this assay (P11362 22-822 limits assumed): as above

[9] = biological target: Fibroblast growth factor receptor 3 (Homo sapiens, UniProt P22607); assay: Inhibition of FGFR3 using poly(Glu-Tyr)4:1 as substrate after 60 mins by ELISA; summary of the method: as §2
Fibroblast growth factor receptor 3, sequence (P22607 whole entry): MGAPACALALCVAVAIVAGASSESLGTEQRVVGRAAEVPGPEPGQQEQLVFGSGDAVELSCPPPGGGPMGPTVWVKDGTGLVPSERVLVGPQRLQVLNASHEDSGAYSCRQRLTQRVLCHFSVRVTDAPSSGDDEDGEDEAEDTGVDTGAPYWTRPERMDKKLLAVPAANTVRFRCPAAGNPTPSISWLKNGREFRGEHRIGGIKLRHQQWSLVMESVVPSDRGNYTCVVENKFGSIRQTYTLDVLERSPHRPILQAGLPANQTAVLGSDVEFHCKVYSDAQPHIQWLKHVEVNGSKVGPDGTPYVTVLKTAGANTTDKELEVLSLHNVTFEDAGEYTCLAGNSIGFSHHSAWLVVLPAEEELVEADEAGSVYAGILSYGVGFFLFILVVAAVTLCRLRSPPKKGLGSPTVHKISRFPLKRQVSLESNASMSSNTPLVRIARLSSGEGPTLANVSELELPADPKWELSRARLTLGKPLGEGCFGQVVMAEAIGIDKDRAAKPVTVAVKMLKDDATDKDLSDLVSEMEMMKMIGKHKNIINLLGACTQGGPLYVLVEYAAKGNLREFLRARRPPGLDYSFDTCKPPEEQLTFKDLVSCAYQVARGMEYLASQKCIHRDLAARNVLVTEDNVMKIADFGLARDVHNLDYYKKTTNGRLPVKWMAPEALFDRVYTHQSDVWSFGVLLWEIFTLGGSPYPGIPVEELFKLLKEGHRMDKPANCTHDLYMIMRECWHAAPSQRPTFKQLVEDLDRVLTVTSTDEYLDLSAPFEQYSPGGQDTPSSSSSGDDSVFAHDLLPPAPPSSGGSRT

[10] = biological target: Mast/stem cell growth factor receptor Kit (Homo sapiens, UniProt P10721); assay: Inhibition of c-kit expressed in Bac-to-Bac Baculovirus expression system using poly(Glu-Tyr)4:1 as substrate after 60 mins by ELISA; summary of the method: as §2
[11] = biological target: Proto-oncogene tyrosine-protein kinase Src (Homo sapiens, UniProt P12931); assay: Inhibition of c-Src expressed in Bac-to-Bac Baculovirus expression system using poly(Glu-Tyr)4:1 as substrate after 60 mins by ELISA; summary of the method: as §2
[12] = biological target: Tyrosine-protein kinase ABL1 (Homo sapiens, UniProt P00519); assay: Inhibition of Abl using poly(Glu-Tyr)4:1 as substrate after 60 mins by ELISA; summary of the method: as §2
Ephrin type-B receptor 2 = biological target: T2, Ephrin type-B receptor 2 (Homo sapiens, UniProt P29323); assay: Inhibition of EphB2 expressed in Bac-to-Bac Baculovirus expression system using poly(Glu-Tyr)4:1 as substrate after 60 mins by ELISA; summary of the method: as §2
T2 sequence (P29323 whole entry): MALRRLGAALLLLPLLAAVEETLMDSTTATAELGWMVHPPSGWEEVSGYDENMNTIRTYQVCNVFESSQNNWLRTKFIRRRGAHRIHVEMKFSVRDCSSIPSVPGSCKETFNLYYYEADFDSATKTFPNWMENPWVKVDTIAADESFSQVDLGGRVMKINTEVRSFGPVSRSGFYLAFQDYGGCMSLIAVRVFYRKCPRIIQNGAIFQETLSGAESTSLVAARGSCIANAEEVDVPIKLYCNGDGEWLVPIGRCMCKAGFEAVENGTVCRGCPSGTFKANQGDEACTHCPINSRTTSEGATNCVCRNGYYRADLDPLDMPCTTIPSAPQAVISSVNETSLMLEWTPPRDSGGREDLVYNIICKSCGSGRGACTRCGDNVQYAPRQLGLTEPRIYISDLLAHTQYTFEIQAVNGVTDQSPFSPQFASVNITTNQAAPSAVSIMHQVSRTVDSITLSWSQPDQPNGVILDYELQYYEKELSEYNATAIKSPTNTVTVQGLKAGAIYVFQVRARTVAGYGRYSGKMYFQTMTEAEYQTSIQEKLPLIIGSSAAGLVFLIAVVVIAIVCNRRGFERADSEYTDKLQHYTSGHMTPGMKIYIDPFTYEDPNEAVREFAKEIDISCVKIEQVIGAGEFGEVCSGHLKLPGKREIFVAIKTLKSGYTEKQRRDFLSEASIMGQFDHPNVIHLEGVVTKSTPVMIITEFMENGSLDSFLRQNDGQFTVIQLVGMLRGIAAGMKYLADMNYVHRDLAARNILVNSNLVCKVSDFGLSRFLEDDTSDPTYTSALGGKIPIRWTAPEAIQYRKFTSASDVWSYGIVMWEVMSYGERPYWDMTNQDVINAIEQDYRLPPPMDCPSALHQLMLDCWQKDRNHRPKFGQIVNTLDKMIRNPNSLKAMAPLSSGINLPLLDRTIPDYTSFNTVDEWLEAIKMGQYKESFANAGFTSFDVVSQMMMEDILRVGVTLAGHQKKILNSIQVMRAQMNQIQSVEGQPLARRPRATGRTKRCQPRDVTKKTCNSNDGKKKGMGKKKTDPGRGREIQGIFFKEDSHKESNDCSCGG

[13] = biological target: Insulin-like growth factor 1 receptor (Homo sapiens, UniProt P08069); assay: Inhibition of IGF1R expressed in Bac-to-Bac Baculovirus expression system using poly(Glu-Tyr)4:1 as substrate after 60 mins by ELISA; summary of the method: as §2
[14] = biological target: Vascular endothelial growth factor receptor 1 (Homo sapiens, UniProt P17948); assay: Inhibition of VEGFR1 using poly(Glu-Tyr)4:1 as substrate measured after 60 mins by ELISA; summary of the method: as §2
[15] = biological target: T1, Fibroblast growth factor receptor 1; assay: Inhibition of FGFR1 in human BxPC3 cells assessed as reduction of Erk1/2 phosphorylation at 10 uM after 12 hrs by Western blot analysis; assay type: cell-based; settings: BXPC-3; summary of the method: as §3
Target sequence in this assay (P11362 22-822 limits assumed): as the sequence (P11362 22-822 limits assumed) above

[16] = biological target: Proto-oncogene tyrosine-protein kinase receptor Ret (Homo sapiens, UniProt P07949); assay: Inhibition of RET expressed in Bac-to-Bac Baculovirus expression system using poly(Glu-Tyr)4:1 as substrate after 60 mins by ELISA; summary of the method: as §2
[17] = biological target: Platelet-derived growth factor receptor beta (Homo sapiens, UniProt P09619); assay: Inhibition of PDGFRbeta using poly(Glu-Tyr)4:1 as substrate after 60 mins by ELISA; summary of the method: as §2
Ephrin type-A receptor 2 = Ephrin type-A receptor 2 (Homo sapiens, UniProt P29317); assay: Inhibition of EphA2 expressed in Bac-to-Bac Baculovirus expression system using poly(Glu-Tyr)4:1 as substrate after 60 mins by ELISA; summary of the method: as §2
Ephrin type-A receptor 2, sequence (P29317 whole entry): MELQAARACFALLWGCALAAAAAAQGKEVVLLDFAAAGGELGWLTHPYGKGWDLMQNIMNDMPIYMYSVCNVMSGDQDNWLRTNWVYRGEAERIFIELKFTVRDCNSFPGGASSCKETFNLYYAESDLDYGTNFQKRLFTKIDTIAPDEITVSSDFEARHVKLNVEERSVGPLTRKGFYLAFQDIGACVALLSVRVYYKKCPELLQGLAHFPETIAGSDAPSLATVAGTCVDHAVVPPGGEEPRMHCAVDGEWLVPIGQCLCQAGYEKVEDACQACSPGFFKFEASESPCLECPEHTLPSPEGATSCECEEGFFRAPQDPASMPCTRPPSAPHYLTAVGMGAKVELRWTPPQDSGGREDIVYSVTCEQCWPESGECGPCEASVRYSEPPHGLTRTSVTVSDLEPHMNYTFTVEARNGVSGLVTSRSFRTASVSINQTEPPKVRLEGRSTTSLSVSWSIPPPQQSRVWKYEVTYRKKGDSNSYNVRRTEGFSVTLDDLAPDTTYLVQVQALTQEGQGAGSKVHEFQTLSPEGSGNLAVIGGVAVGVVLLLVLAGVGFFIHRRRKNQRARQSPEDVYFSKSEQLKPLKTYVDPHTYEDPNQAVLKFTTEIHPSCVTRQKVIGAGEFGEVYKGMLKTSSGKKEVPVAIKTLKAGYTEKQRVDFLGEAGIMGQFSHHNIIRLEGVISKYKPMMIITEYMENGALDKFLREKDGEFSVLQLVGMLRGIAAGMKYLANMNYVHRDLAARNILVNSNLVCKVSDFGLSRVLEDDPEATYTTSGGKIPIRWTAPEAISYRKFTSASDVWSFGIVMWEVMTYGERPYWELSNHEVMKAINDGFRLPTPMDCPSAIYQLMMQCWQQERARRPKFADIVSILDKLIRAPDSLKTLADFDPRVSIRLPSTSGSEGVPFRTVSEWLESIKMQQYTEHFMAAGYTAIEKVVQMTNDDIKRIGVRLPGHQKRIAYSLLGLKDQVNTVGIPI

Row | SMILES | IC50 (BXPC-3) [µM] | IC50 [1] [nM] | IC50 (WI-38) [µM] | IC50 (T-24) [µM] | other results
1 | CCCSc1ccc2c3c(cccc13)C1=NC(=O)C(C(=O)OCC)=C12 | 5.8 | > 10000 | 9.6 | 1.7 | Activity (Calf thymus DNA): Active
2 | C=CCSc1ccc2c3c(cccc13)C1=NC(=O)C(C#N)=C12 |  | > 10000 |  |  | 
3 | CCOC(=O)C1=C2C(=NC1=O)c1cccc3c(SCCc4cnccn4)ccc2c13 |  | 2100 |  |  | 
4 | CCCSc1ccc2c3c(cccc13)C1=NC(=O)C(C#N)=C12 |  | > 10000 |  |  | 
5 | CCOC(=O)C1=C2C(=NC1=O)c1cccc3c(SCCO)ccc2c13 |  | 320 |  |  | 
6 | CCOC(=O)C1=C2C(=NC1=O)c1cccc3cccc2c13 | 4.7 | 74 | 6.2 | 2.9 | IC50 [2]: > 10 µM; IC50 [3]: > 10 µM; IC50 [4]: > 10 µM; inhibition [5]: Dose-dependent effect; IC50 [6]: > 10 µM; IC50 [7]: > 10 µM; inhibition [8]: inactive; IC50 [9]: 4.6 µM; IC50 [10]: > 10 µM; IC50 [11]: > 10 µM; IC50 [12]: > 10 µM; IC50 (Ephrin type-B receptor 2): > 10 µM; IC50 [13]: > 10 µM; IC50 [14]: 3.2 µM; inhibition [15]: Active; IC50 [16]: > 10 µM; IC50 [17]: > 10 µM; IC50 (Ephrin type-A receptor 2): > 10 µM
7 | C=CCOC(=O)C1=C2C(=NC1=O)c1cccc3c(SCCC)ccc2c13 | 12.9 | > 10000 | 33.2 | 13.1 | Activity (Calf thymus DNA): Active

Second part, led by results:

Row | IC50 (BXPC-3) [µM] | IC50 [1] [nM] | SMILES | IC50 (WI-38) [µM] | IC50 (T-24) [µM] | other results
8 | 13.7 | 577 | C=CCSc1ccc2c3c(cccc13)C1=NC(=O)C(C(=O)OCC(=O)SCCC)=C12 | > 100 | 71.8 | 
9 | 54.1 | > 10000 | CCCSc1ccc2c3c(cccc13)C1=NC(=O)C(C(=O)OCC(=O)OCC(F)(F)C(F)(F)F)=C12 | 58.8 | > 100 | 
10 |  | 334 | Cc1c[nH]c(/C=C2\C(=O)Nc3ccccc32)c1CCC(=O)O |  |  | 
11 |  | > 10000 | CC1OCCC1Sc1ccc2c3c(cccc13)C1=NC(=O)C(C#N)=C12 (stereo not given) |  |  | 
12 |  | > 10000 | CC(C)Sc1ccc2c3c(cccc13)C1=NC(=O)C(C#N)=C12 |  |  | 
13 | 2.5 | 216 | C=CCOC(=O)C1=C2C(=NC1=O)c1cccc3c(SCC=C)ccc2c13 | 19.7 | 6.6 | 
14 | 10.1 | 65 | CCCSC(=O)COC(=O)C1=C2C(=NC1=O)c1cccc3cccc2c13 | 25.2 | 10.5 | 
